Assay results: article PMC7429258 (Molecular pharmaceutics, 2020)
Entries after “also recorded” stand apart in the source; their conditions may differ.

How the values were obtained:
[1] = system: untransfected HEK293 cells; experiment: fura-2 assay of [Ca2+]i in untransfected HEK293 cells; assay type: cell-based, human; conditions: DG2 0.1–10 μM; ADP 20 μM positive control
Procedure, shortened: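 Trypsinized HEK293 cells plated on rat tail collagen-coated 96-well plates and loaded with fura-2 AM. Read in kinetic mode on a fluorescence plate reader. Test solutions added by automated pipetting at 100 s. Data sampled at 6 s intervals over 300 s. Read-out: percent change in 340/380 ratio after baseline subtraction. Each experiment repeated at least three times.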

CCK2i4svR = molecular target: T1, CCK2i4svR (Homo sapiens, UniProt P32239); assay type: binding; conditions: read-out: IC50, displacement of [125I][I-Tyr12,Leu15]gastrin; HEK293-CCK2i4svR cell membranes, 60 min at 22 °C, mean ± SD, n = 3
T1 sequence (P32239 1-516 isoform P32239-2): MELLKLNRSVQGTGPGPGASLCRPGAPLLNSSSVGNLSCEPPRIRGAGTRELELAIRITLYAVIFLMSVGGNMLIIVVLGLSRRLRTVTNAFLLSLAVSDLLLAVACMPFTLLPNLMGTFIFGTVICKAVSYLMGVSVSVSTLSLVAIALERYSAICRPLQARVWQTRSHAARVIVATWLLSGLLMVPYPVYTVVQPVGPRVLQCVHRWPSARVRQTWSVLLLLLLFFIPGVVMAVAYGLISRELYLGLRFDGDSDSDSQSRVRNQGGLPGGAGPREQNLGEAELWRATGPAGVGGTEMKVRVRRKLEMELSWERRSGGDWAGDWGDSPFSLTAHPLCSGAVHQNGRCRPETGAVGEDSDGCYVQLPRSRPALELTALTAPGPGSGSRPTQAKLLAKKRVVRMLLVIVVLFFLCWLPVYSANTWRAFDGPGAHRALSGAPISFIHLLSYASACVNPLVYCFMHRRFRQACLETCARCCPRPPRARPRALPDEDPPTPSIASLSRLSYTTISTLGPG
Procedure, shortened: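 Parent nonpeptidic antagonist served as reference. Stopped with ice-cold 10 mM HEPES pH 7.4/150 mM NaCl, then rapid GF/B glass-fibre filtration and gamma counting. IC50 by one-site nonlinear regression; mean ± SD, three experiments in triplicate.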

Nc1ncnc2c1ncn2[C@@H]1O[C@H](COP(=O)(O)OP(=O)(O)O)[C@@H](O)[C@H]1O [ADP] was tested. Which “agonist action on [Ca2+]i in untransfected HEK293 cells” value [1] did it give?
The value was “did respond; also recorded: does exert an agonist action”.

CC(C)(C)C(=O)CN1C(=O)[C@H](NC(=O)Nc2cccc(C(=O)O)c2)CN(C2CCCCC2)c2ccccc21 [Z-360, 3-[[[[(3R)-5-cyclohexyl-1-(3,3-dimethyl-2-ox-obutyl)-2,3,4,5-tetrahydro-2-oxo-1H-1,5-benzodiazepin-3-yl]-amino]carbonyl]amino]benzoic acid] was tested. Which IC50 (CCK2i4svR) did it give?
The IC50 was 1.57 ± 0.14 nM.
